# Measurements: paper PMC4980839 (Archiv der Pharmazie, 2010)
# Like-named read-outs stand apart in the source and are kept apart here.
# How the values were obtained:
# Assay type in all cases: biochemical
# human PDE5 = human PDE5 (Homo sapiens, UniProt O76074); experiment: PDE5 inhibition, IMAP fluorescence polarization phosphodiesterase assay; conditions: for inhibition at 50 µM: read-out: % cGMP inhibition (50 μM)
# PDE4B = PDE4B (Homo sapiens, UniProt Q07343); experiment: PDE4B inhibition
# PDE11A = PDE11A (Homo sapiens, UniProt Q9HCR9); experiment: PDE11A inhibition
# Chain of PDE11A (Q9HCR9 whole entry): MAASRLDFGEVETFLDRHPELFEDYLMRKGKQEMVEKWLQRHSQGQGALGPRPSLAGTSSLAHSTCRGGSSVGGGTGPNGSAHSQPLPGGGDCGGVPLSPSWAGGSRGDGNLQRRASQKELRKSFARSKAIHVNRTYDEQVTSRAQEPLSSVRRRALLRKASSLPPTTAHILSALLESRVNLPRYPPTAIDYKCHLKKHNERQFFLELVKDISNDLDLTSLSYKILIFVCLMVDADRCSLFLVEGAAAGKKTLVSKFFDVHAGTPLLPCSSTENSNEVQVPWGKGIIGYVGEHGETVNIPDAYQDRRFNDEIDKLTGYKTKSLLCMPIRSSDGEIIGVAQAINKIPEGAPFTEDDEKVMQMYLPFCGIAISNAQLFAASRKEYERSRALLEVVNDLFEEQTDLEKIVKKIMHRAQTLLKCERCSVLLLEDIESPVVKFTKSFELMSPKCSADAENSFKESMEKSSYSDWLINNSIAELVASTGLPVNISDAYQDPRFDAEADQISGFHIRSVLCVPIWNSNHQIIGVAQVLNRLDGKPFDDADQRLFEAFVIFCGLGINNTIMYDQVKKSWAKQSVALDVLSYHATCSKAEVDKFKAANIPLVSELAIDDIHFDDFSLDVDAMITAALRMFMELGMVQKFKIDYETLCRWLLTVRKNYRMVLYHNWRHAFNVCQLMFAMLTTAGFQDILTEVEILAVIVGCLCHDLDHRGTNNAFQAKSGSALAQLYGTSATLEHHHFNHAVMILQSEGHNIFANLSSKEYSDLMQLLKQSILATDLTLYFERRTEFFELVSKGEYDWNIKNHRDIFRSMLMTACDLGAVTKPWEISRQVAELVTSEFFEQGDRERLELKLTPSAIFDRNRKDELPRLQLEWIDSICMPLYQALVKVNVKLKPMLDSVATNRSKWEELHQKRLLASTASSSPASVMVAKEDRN
# PDE3B = PDE3B (Homo sapiens, UniProt Q13370); experiment: PDE3B inhibition
# Chain of PDE3B (Q13370 592-1112 limits assumed): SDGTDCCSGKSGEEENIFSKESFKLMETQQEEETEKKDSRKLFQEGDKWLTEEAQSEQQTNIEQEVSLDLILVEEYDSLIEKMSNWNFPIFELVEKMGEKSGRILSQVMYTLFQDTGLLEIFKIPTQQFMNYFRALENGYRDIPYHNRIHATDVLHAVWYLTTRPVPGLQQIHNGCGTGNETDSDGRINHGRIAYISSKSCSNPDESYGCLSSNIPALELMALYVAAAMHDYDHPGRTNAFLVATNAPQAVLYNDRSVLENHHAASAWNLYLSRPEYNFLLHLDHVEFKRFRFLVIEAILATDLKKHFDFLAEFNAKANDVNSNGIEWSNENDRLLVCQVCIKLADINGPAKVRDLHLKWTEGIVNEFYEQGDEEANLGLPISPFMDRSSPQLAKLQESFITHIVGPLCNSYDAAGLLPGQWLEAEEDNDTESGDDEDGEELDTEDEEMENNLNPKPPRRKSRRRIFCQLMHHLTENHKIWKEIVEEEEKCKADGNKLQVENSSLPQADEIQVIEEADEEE
# Summary of the method: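 Reaction started with a substrate solution of 50 nM TAMRA-cGMP and/or Fl-cAMP. Run 60 min at room temperature, stopped with IMAP binding solution. Hydrolysis read as fluorescence polarization (TAMRA 530–590 nm).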
# [1] = read-out: IC50 PDE3B cGMP, cGMP as substrate
# Chain of PDE4B (Q07343 whole entry): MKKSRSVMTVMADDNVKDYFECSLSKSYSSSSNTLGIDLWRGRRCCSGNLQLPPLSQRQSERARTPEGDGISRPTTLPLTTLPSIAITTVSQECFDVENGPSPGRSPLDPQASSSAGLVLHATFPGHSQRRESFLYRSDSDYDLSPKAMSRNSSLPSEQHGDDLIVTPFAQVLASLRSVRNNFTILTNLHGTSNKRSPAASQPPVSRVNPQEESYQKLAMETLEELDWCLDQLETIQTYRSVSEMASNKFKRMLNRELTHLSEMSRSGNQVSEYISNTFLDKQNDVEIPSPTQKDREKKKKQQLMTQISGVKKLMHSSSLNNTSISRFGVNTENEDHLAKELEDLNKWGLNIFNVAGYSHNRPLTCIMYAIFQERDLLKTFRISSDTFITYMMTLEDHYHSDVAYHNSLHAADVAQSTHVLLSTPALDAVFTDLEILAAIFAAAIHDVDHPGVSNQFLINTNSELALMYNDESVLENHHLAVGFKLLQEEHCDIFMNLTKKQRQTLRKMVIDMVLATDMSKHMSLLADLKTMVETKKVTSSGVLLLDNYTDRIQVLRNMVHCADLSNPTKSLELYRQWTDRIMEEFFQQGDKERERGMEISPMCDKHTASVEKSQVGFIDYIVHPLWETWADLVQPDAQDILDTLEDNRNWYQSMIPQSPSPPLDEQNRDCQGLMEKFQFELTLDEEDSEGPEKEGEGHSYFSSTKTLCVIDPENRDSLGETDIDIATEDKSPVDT
Structure (SMILES),inhibition at 50 µM (human PDE5),other results
"COC(=O)[C@@H]1Cc2c([nH]c3ccccc23)[C@H](c2ccc(Cl)cc2)N1 [III, Methyl (1S,3S)-1-(4-chlorophenyl)-2,3,4,9-tetrahydro-1H-β-carboline-3-carboxylate]",9%,
"COC(=O)[C@H]1Cc2c([nH]c3ccccc23)[C@@H](c2ccc(Cl)cc2)N1 [I, Methyl (1R,3R)-1-(4 chlorophenyl)-2,3,4,9-tetrahydro-1H-β-carboline-3-carboxylate]",35%,
"O=C1[C@H]2Cc3c([nH]c4ccccc34)[C@@H](c3ccc(Cl)cc3)N2C(=O)N1c1ccc(Cl)cc1 [XIII, (5R,11aR)-2,5-Bis(4-chlorophenyl)-5,6,11,11a-tetrahydro-1H-imidazo[1’,5’:1,6]pyrido[3,4-b]indole-1,3(2H)-dione]",22%,
"CCN1CC(=O)N2[C@H](c3ccc(Cl)cc3)c3[nH]c4ccccc4c3C[C@@H]2C1=O [XXI, (6R,12aR)-2-Ethyl-6-(4-chlorophenyl)-2,3,6,7,12,12a-hexahydropyrazino[1’,2’:1,6]pyrido[3,4-b]indole-1,4-dione]",102%,"potency compared with tadalafil (human PDE5; PDE5 IC50 relative to tadalafil): two-fold; IC50 (human PDE5; read-out: IC50 PDE5A, Table 5 PDE panel): 3 nM; IC50 (PDE4B): > 50 µM; IC50 (PDE11A; IC50 PDE11A cAMP, cAMP as substrate): 706 nM; IC50 (PDE11A; IC50 PDE11A cGMP, cGMP as substrate): 157 nM; Selectivity index IC50 (PDE11/PDE5) cGMP/cGMP (PDE11A; PDE11A with cGMP versus PDE5 with cGMP): 52.3; IC50 (PDE3B): > 50 µM; IC50 (PDE3B; [1]): > 50 µM"
"CCN1C(=O)[C@@H]2Cc3c([nH]c4ccccc34)[C@@H](c3ccc(Cl)cc3)N2C1=O [VIII, (5R,11aS)-2-Ethyl-5-(4-chlorophenyl)-5,6,11,11a-tetrahydro-1H-imidazo[1’,5’:1,6]pyrido[3,4-b]indole-1,3(2H)-dione]",102%,
"CCN1C(=O)[C@H]2Cc3c([nH]c4ccccc34)[C@H](c3ccc(Cl)cc3)N2C1=O [VI, (5S,11aR)-2-Ethyl-5-(4-chlorophenyl)-5,6,11,11a-tetrahydro-1H-imidazo[1’,5’:1,6]pyrido[3,4-b]indole-1,3(2H)-dione]",47%,
"CN1CC(=O)N2[C@H](c3ccc4c(c3)OCO4)c3[nH]c4ccccc4c3C[C@@H]2C1=O [Tadalafil, reference compound]",,IC50 (PDE3B): > 50 µM; IC50 (PDE3B; [1]): > 50 µM
"O=C1[C@H]2Cc3c([nH]c4ccccc34)[C@H](c3ccc(Cl)cc3)N2C(=O)N1c1ccc(Cl)cc1 [XIV, (5S,11aR)-2,5-Bis(4-chlorophenyl)-5,6,11,11a-tetrahydro-1H-imidazo[1’,5’:1,6]pyrido[3,4-b]indole-1,3(2H)-dione]",29%,
"COC(=O)[C@@H]1Cc2c([nH]c3ccccc23)[C@@H](c2ccc(Cl)cc2)N1C(=O)CCl [XX, Methyl (1R,3S)-1-(4-chlorophenyl)-2-(chloroacetyl)-2,3,4,9-tetrahydro-1H-β-carboline-3-carboxylate]",78%,
"O=C1[C@@H]2Cc3c([nH]c4ccccc34)[C@H](c3ccc(Cl)cc3)N2C(=O)N1c1ccc(Cl)cc1 [XV, (5S,11aS)-2,5-Bis(4-chlorophenyl)-5,6,11,11a-tetrahydro-1H-imidazo[1’,5’:1,6]pyrido[3,4-b]indole-1,3(2H)-dione]",33%,
"O=C1[C@@H]2Cc3c([nH]c4ccccc34)[C@@H](c3ccc(Cl)cc3)N2C(=O)N1c1ccc(Cl)cc1 [XVI, (5R,11aS)-2,5-Bis(4-chlorophenyl)-5,6,11,11a-tetrahydro-1H-imidazo[1’,5’:1,6]pyrido[3,4-b]indole-1,3(2H)-dione]",84%,IC50 (human PDE5): 1090 nM
"COC(=O)[C@H]1Cc2c([nH]c3ccccc23)[C@H](c2ccc(Cl)cc2)N1C(=O)CCl [XVIII, Methyl (1S,3R)-1-(4-chlorophenyl)-2-(chloroacetyl)-2,3,4,9-tetrahydro-1H-β-carboline-3-carboxylate]",6%,
"COC(=O)[C@@H]1Cc2c([nH]c3ccccc23)[C@H](c2ccc(Cl)cc2)N1C(=O)CCl [XIX, Methyl (1S, 3S)-1-(4-chlorophenyl)-2-(chloroacetyl)-2,3,4,9-tetrahydro-1H-b-carboline-3-carboxylate]",,"% cGMP inhibition (50 μM) (human PDE5; PDE5, compound at 50 μM, triplicate, TAMRA-cGMP substrate): 6%"
"COC(=O)[C@@H]1Cc2c([nH]c3ccccc23)[C@@H](c2ccc(Cl)cc2)N1 [IV, Methyl (1R,3S)-1-(4-chlorophenyl)-2,3,4,9-tetrahydro-1H-β-carboline-3-carboxylate]",48%,
"COC(=O)[C@H]1Cc2c([nH]c3ccccc23)[C@@H](c2ccc(Cl)cc2)N1C(=O)CCl [XVII, Methyl (1R,3R)-1-(4-chlorophenyl)-2-(chloroacetyl)-2,3,4,9-tetrahydro-1H-β-carboline-3-carboxylate]",25%,
"COC(=O)[C@H]1Cc2c([nH]c3ccccc23)[C@H](c2ccc(Cl)cc2)N1 [II, Methyl (1S,3R)-1-(4-chlorophenyl)-2,3,4,9-tetrahydro-1H-β-carboline-3-carboxylate]",4%,

# The next lines start with results.
inhibition at 50 µM (human PDE5),Structure (SMILES),other results
55%,"CC(C)(C)N1CC(=O)N2[C@H](c3ccc(Cl)cc3)c3[nH]c4ccccc4c3C[C@@H]2C1=O [XXV, (6R,12aR)-2-tert-Butyl-6-(4-chlorophenyl)-2,3,6,7,12,12a-hexahydropyrazino[1’,2’:1,6]pyrido[3,4-b]indole-1,4-dione]",
87%,"CCN1CC(=O)N2[C@H](c3ccc(Cl)cc3)c3[nH]c4ccccc4c3C[C@H]2C1=O [XXIV, (6R,12aS)-2-Ethyl-6-(4-chlorophenyl)-2,3,6,7,12,12a-hexahydropyrazino[1’,2’:1,6]pyrido[3,4-b]indole-1,4-dione]",IC50 (human PDE5): 1200 nM
45%,"CCN1CC(=O)N2[C@@H](c3ccc(Cl)cc3)c3[nH]c4ccccc4c3C[C@H]2C1=O [XXIII, (6S,12aS)-2-Ethyl-6-(4-chlorophenyl)-2,3,6,7,12,12a-hexahydropyrazino[1’,2’:1,6]pyrido[3,4-b]indole-1,4-dione]",
10%,"CC(C)(C)N1CC(=O)N2[C@@H](c3ccc(Cl)cc3)c3[nH]c4ccccc4c3C[C@@H]2C1=O [XXVI, (6S,12aR)-2-tert-Butyl-6-(4-chlorophenyl)-2,3,6,7,12,12a-hexahydropyrazino[1’,2’:1,6]pyrido[3,4-b]indole-1,4-dione]",
83%,"CC(C)(C)N1C(=O)[C@@H]2Cc3c([nH]c4ccccc34)[C@@H](c3ccc(Cl)cc3)N2C1=O [XII, (5R,11aS)-2-tert-Butyl-5-(4-chlorophenyl)-5,6,11,11a-tetrahydro-1H-imidazo[1’,5’:1,6]pyrido[3,4-b]indole-1,3(2H)-dione]",IC50 (human PDE5): > 10000 nM
80%,"CCN1CC(=O)N2[C@@H](c3ccc(Cl)cc3)c3[nH]c4ccccc4c3C[C@@H]2C1=O [XXII, (6S,12aR)-2-Ethyl-6-(4-chlorophenyl)-2,3,6,7,12,12a-hexahydropyrazino[1’,2’:1,6]pyrido[3,4-b]indole-1,4-dione]",IC50 (human PDE5): 1720 nM
42%,"CC(C)(C)N1CC(=O)N2[C@@H](c3ccc(Cl)cc3)c3[nH]c4ccccc4c3C[C@H]2C1=O [XXVII, (6S,12aS)-2-tert-Butyl-6-(4-chlorophenyl)-2,3,6,7,12,12a-hexahydropyrazino[1’,2’:1,6]pyrido[3,4-b]indole-1,4-dione]",
20%,"CC(C)(C)N1C(=O)[C@@H]2Cc3c([nH]c4ccccc34)[C@H](c3ccc(Cl)cc3)N2C1=O [XI, (5S,11aS)-2-tert-Butyl-5-(4-chlorophenyl)-5,6,11,11a-tetrahydro-1H-imidazo[1’,5’:1,6]pyrido[3,4-b]indole-1,3(2H)-dione]",
54%,"CC(C)(C)N1C(=O)[C@H]2Cc3c([nH]c4ccccc34)[C@H](c3ccc(Cl)cc3)N2C1=O [X, (5S,11aR)-2-tert-Butyl-5-(4-chlorophenyl)-5,6,11,11a-tetrahydro-1H-imidazo[1’,5’:1,6]pyrido[3,4-b]indole-1,3(2H)-dione]",
30%,"CCN1C(=O)[C@@H]2Cc3c([nH]c4ccccc34)[C@H](c3ccc(Cl)cc3)N2C1=O [VII, (5S,11aS)-2-Ethyl-5-(4-chlorophenyl)-5,6,11,11a-tetrahydro-1H-imidazo[1’,5’:1,6]pyrido[3,4-b]indole-1,3(2H)-dione]",
85%,"CCN1C(=O)[C@H]2Cc3c([nH]c4ccccc34)[C@@H](c3ccc(Cl)cc3)N2C1=O [V, (5R,11aR)-2-Ethyl-5-(4-chlorophenyl)-5,6,11,11a-tetrahydro-1H-imidazo[1’,5’:1,6]pyrido[3,4-b]indole-1,3(2H)-dione]",IC50 (human PDE5): 1100 nM
100%,"CC(C)(C)N1C(=O)[C@H]2Cc3c([nH]c4ccccc34)[C@@H](c3ccc(Cl)cc3)N2C1=O [IX, (5R,11aR)-2-tert-Butyl-5-(4-chlorophenyl)-5,6,11,11a-tetrahydro-1H-imidazo[1’,5’:1,6]pyrido[3,4-b]indole-1,3(2H)-dione]",IC50 (human PDE5): 600 nM
55%,"CC(C)(C)N1CC(=O)N2[C@H](c3ccc(Cl)cc3)c3[nH]c4ccccc4c3C[C@H]2C1=O [XXVIII, (6R,12aS)-2-tert-Butyl-6-(4-chlorophenyl)-2,3,6,7,12,12a-hexahydropyrazino[1’,2’:1,6]pyrido[3,4-b]indole-1,4-dione]",
